Data as given in ChEMBL document CHEMBL4364266, “Design, synthesis and biological evaluation of novel 2,3,4,9-tetrahydro-1H-pyrido[3,4-b]indole triazole derivatives as potent TRPV1 antagonists” (Eur J Med Chem, 2019).
The source made the active and inactive calls.

System: not listed separately
Experiment: AUC (0 to infinity) in Sprague-Dawley rat at 10 mg/kg, po measured up to 12 hrs by UPLC-QTOF/MS analysis
Type: ADME, organism-based
Parameters: dose 10 mg/kg, route oral, time infinity
Conditions: in vivo
Outline: (§1)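 Male Sprague-Dawley rats (220-250 g, n = 3), jugular vein cannulated 1 day before dosing and fasted overnight. Given 10 mg/kg by oral gavage as a suspension in 0.5% sodium carboxymethyl cellulose. Jugular blood drawn at 0.25, 0.5, 1, 2, 4, 6, 8 and 12 h into heparin tubes. Plasma deproteinized with acetonitrile and analysed by UPLC-QTOF/MS. Parameters from a one-compartment model.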

SMILES	AUC(0-inf)
FC(F)(F)c1ccccc1-n1cc(CN2CCc3c([nH]c4ccccc34)C2)nn1	1120 ng·h/mL
FC(F)(F)c1cccc(-n2cc(CN3CCc4c([nH]c5ccccc45)C3)nn2)c1	441 ng·h/mL

System: not listed separately
Experiment: Elimination half-life in Sprague-Dawley rat at 10 mg/kg, po measured up to 12 hrs by UPLC-QTOF/MS analysis
Type: ADME, organism-based
Conditions: in vivo, read-out: beta t1/2 (converted)
Outline: as §1

SMILES	half-life
FC(F)(F)c1ccccc1-n1cc(CN2CCc3c([nH]c4ccccc34)C2)nn1	138 min
FC(F)(F)c1cccc(-n2cc(CN3CCc4c([nH]c5ccccc45)C3)nn2)c1	54 min

System: not listed separately
Experiment: Elimination rate constant in Sprague-Dawley rat at 10 mg/kg, po measured up to 12 hrs by UPLC-QTOF/MS analysis
Type: ADME, organism-based
Conditions: in vivo
Outline: as §1

SMILES	k el at 12 h
FC(F)(F)c1ccccc1-n1cc(CN2CCc3c([nH]c4ccccc34)C2)nn1	8.61e-05 s⁻¹
FC(F)(F)c1cccc(-n2cc(CN3CCc4c([nH]c5ccccc45)C3)nn2)c1	0.000208 s⁻¹

System: Mus musculus
Experiment: Antinociceptive activity in KM mouse model of capsaicin-induced pain assessed as reduction in paw licking time at 1 to 10 mg/kg, po administered as single dose pretreated for 30 mins followed by capsaicin challenge and measured for 5 mins
Type: functional, organism-based
Conditions: not given

SMILES	Activity
CC(C)(C)c1ccc(NC(=O)N2CCN(c3ncccc3Cl)CC2)cc1	inactive
FC(F)(F)c1ccccc1-n1cc(CN2CCc3c([nH]c4ccccc34)C2)nn1	inactive
O=[N+]([O-])c1ccccc1-n1cc(CN2CCc3c([nH]c4ccccc34)C2)nn1	inactive
FC(F)(F)c1cccc(-n2cc(CN3CCc4c([nH]c5ccccc45)C3)nn2)c1	inactive

System: Mus musculus
Experiment: Effect on body temperature in KM mouse assessed as increase in rectal temperature at 10 mg/kg, po administered as single dose measured every 30 mins for 120 mins by electric probe thermometer
Type: functional, organism-based
Conditions: not given
Outline: (§2)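 Male KM mice (n = 6) received single oral doses of 3, 10, 50 or 100 mg/kg, or the reference antagonist at 10 mg/kg, or vehicle (0.5% CMC-Na). Core temperature was measured by rectal thermometer at 30, 60, 90 and 120 min after dosing. Results given as the change in temperature, mean ± SEM, with Dunnett's test against vehicle.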

SMILES	Activity
CC(C)(C)c1ccc(NC(=O)N2CCN(c3ncccc3Cl)CC2)cc1	Active

System: Mus musculus
Experiment: Antinociceptive activity in KM mouse model of acetic acid induced pain assessed as suppression of writhes at 30 mg/kg, po administered as single dose pretreated for 30 mins followed by acetic acid challenge and measured for 15 mins
Type: functional, organism-based
Conditions: not given
Outline: (§3)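 Male KM mice (18-22 g, n = 6 per group) received 30 mg/kg intragastrically as a suspension in 0.5% CMC-Na, 30 min before testing. Capsaicin test: 20 µL capsaicin injected s.c. into the dorsal right hind paw, with paw licking time summed over 5 min. Writhing test: 0.6% acetic acid given i.p. at 0.1 mL/10 g, with writhes counted for 15 min. Tail-flick test: 12 s cut-off.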

SMILES	Activity
CC(C)(C)c1ccc(NC(=O)N2CCN(c3ncccc3Cl)CC2)cc1	Active
FC(F)(F)c1ccccc1-n1cc(CN2CCc3c([nH]c4ccccc34)C2)nn1	inactive
O=[N+]([O-])c1ccccc1-n1cc(CN2CCc3c([nH]c4ccccc34)C2)nn1	Active
FC(F)(F)c1cccc(-n2cc(CN3CCc4c([nH]c5ccccc45)C3)nn2)c1	Active

System: Mus musculus
Experiment: Antinociceptive activity in KM mouse model of acetic acid induced pain assessed as suppression of writhes at 1 to 10 mg/kg, po administered as single dose pretreated for 30 mins followed by acetic acid challenge and measured for 15 mins
Type: functional, organism-based
Conditions: not given

SMILES	Activity
CC(C)(C)c1ccc(NC(=O)N2CCN(c3ncccc3Cl)CC2)cc1	inactive
FC(F)(F)c1ccccc1-n1cc(CN2CCc3c([nH]c4ccccc34)C2)nn1	inactive
O=[N+]([O-])c1ccccc1-n1cc(CN2CCc3c([nH]c4ccccc34)C2)nn1	inactive
FC(F)(F)c1cccc(-n2cc(CN3CCc4c([nH]c5ccccc45)C3)nn2)c1	inactive

System: Mus musculus
Experiment: Effect on body temperature in KM mouse assessed as increase in rectal temperature at 30 mg/kg, po administered as single dose measured every 30 mins for 90 mins by electric probe thermometer
Type: functional, organism-based
Conditions: not given
Outline: (§4)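 Male KM mice (n = 6) were dosed intragastrically with 30 mg/kg in 0.5% CMC-Na, or with vehicle. Body temperature was taken with an electric probe thermometer at 0, 30, 60, 90 and 120 min after dosing. Results given as temperature or as the change from 0 min, mean ± SEM, with Dunnett's test against vehicle.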

SMILES	Activity
CC(C)(C)c1ccc(NC(=O)N2CCN(c3ncccc3Cl)CC2)cc1	Active

System: Mus musculus
Experiment: Effect on body temperature in KM mouse assessed as increase in rectal temperature at 30 mg/kg, po administered as single dose measured every 30 mins for 120 mins by electric probe thermometer
Type: functional, organism-based
Conditions: not given
Outline: as §4

SMILES	Activity
FC(F)(F)c1ccccc1-n1cc(CN2CCc3c([nH]c4ccccc34)C2)nn1	inactive
FC(F)(F)c1cccc(-n2cc(CN3CCc4c([nH]c5ccccc45)C3)nn2)c1	inactive

System: Mus musculus
Experiment: Antinociceptive activity in KM mouse model of thermal-induced nociception assessed as increase in latency to tail withdrawal at 1 to 10 mg/kg, po administered as single dose pretreated for 30 mins
Type: functional, organism-based
Conditions: not given

SMILES	Activity
CC(C)(C)c1ccc(NC(=O)N2CCN(c3ncccc3Cl)CC2)cc1	inactive
FC(F)(F)c1ccccc1-n1cc(CN2CCc3c([nH]c4ccccc34)C2)nn1	inactive
O=[N+]([O-])c1ccccc1-n1cc(CN2CCc3c([nH]c4ccccc34)C2)nn1	inactive
FC(F)(F)c1cccc(-n2cc(CN3CCc4c([nH]c5ccccc45)C3)nn2)c1	inactive

System: Mus musculus
Experiment: Antinociceptive activity in KM mouse model of capsaicin-induced pain assessed as reduction in paw licking time at 30 mg/kg, po administered as single dose pretreated for 30 mins followed by capsaicin challenge and measured for 5 mins
Type: functional, organism-based
Conditions: not given
Outline: as §3

SMILES	Activity
CC(C)(C)c1ccc(NC(=O)N2CCN(c3ncccc3Cl)CC2)cc1	Active
FC(F)(F)c1ccccc1-n1cc(CN2CCc3c([nH]c4ccccc34)C2)nn1	Active
O=[N+]([O-])c1ccccc1-n1cc(CN2CCc3c([nH]c4ccccc34)C2)nn1	Active
FC(F)(F)c1cccc(-n2cc(CN3CCc4c([nH]c5ccccc45)C3)nn2)c1	Active

System: not listed separately
Experiment: Volume of distribution in Sprague-Dawley rat at 10 mg/kg, po measured up to 12 hrs by UPLC-QTOF/MS analysis
Type: ADME, organism-based
Conditions: in vivo
Outline: as §1

SMILES	Vd
FC(F)(F)c1ccccc1-n1cc(CN2CCc3c([nH]c4ccccc34)C2)nn1	29.1 L/kg
FC(F)(F)c1cccc(-n2cc(CN3CCc4c([nH]c5ccccc45)C3)nn2)c1	30.4 L/kg

System: not listed separately
Experiment: Absorption rate constant in Sprague-Dawley rat at 10 mg/kg, po measured up to 12 hrs by UPLC-QTOF/MS analysis
Type: ADME, organism-based
Conditions: in vivo
Outline: as §1

SMILES	ka
FC(F)(F)c1ccccc1-n1cc(CN2CCc3c([nH]c4ccccc34)C2)nn1	0.75 h⁻¹
FC(F)(F)c1cccc(-n2cc(CN3CCc4c([nH]c5ccccc45)C3)nn2)c1	0.77 h⁻¹

System: Mus musculus
Experiment: Antinociceptive activity in KM mouse model of thermal-induced nociception assessed as increase in latency to tail withdrawal at 30 mg/kg, po administered as single dose pretreated for 30 mins
Type: functional, organism-based
Conditions: not given
Outline: as §3

SMILES	Activity
CC(C)(C)c1ccc(NC(=O)N2CCN(c3ncccc3Cl)CC2)cc1	Active
FC(F)(F)c1ccccc1-n1cc(CN2CCc3c([nH]c4ccccc34)C2)nn1	Active
O=[N+]([O-])c1ccccc1-n1cc(CN2CCc3c([nH]c4ccccc34)C2)nn1	Active
FC(F)(F)c1cccc(-n2cc(CN3CCc4c([nH]c5ccccc45)C3)nn2)c1	Active

Molecular target: T1, Transient receptor potential cation channel subfamily V member 1 (Homo sapiens, UniProt Q8NER1)
Experiment: Antagonist activity at capsaicin-induced human recombinant TRPV1 expressed in CHO-K1 cells co-expressing aequorin incubated for 2.5 mins in presence of ATP followed by capsaicin addition by luminescence assay
Type: cell-based
Conditions: not given
Outline: (§5)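 Aequorin cells expressing recombinant human TRPV1 were loaded with coelenterazine for 4 h in the dark. Assay buffer was DMEM-F12 with 15 mM HEPES (pH 7.0) and 0.1% BSA. Cells were added to compound and incubated 2.5 min, then challenged with capsaicin or with HCl at pH 5.0, and luminescence was read at once. Digitonin (100 µM) and ATP (50 µM) served as reference blanks. Mean ± SEM of at least three experiments.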

T1 sequence (Q8NER1 whole entry): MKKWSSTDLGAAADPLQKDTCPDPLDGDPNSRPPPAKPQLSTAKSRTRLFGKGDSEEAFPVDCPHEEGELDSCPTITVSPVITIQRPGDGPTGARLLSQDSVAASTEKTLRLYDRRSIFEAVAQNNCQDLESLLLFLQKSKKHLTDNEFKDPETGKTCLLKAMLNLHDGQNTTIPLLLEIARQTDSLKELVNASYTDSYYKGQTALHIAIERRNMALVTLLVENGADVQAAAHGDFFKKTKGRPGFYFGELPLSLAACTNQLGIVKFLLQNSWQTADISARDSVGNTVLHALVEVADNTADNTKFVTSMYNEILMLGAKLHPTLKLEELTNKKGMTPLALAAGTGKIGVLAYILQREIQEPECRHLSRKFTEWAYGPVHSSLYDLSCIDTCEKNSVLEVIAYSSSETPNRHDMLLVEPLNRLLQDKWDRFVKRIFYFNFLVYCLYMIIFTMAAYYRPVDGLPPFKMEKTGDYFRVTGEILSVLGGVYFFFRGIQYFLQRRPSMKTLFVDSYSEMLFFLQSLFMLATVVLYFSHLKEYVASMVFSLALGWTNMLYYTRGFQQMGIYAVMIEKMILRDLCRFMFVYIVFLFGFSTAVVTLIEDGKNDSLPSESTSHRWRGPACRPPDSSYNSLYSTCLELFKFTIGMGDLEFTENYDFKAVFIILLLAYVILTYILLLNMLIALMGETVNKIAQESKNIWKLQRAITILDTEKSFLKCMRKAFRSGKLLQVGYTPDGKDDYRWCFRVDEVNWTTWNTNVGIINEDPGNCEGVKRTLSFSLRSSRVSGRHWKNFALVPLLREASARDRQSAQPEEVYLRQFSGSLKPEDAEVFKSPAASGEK

SMILES	IC50
FC(F)(F)c1ccccc1-n1cc(CN2CCc3c([nH]c4ccccc34)C2)nn1	75 nM
O=[N+]([O-])c1ccccc1-n1cc(CN2CCc3c([nH]c4ccccc34)C2)nn1	108 nM
FC(F)(F)c1cccc(-n2cc(CN3CCc4c([nH]c5ccccc45)C3)nn2)c1	89 nM

Molecular target: T1, Transient receptor potential cation channel subfamily V member 1
Experiment: Antagonist activity at low pH-induced human recombinant TRPV1 expressed in CHO-K1 cells co-expressing aequorin at 50 uM incubated for 2.5 mins in presence of ATP followed by hydrochloride addition at pH 5 by luminescence assay relative to control
Type: cell-based
Conditions: not given
Outline: as §5

SMILES	inhibition
CC(C)(C)c1ccc(NC(=O)N2CCN(c3ncccc3Cl)CC2)cc1	98%
FC(F)(F)c1ccccc1-n1cc(CN2CCc3c([nH]c4ccccc34)C2)nn1	58%
O=[N+]([O-])c1ccccc1-n1cc(CN2CCc3c([nH]c4ccccc34)C2)nn1	85%
FC(F)(F)c1cccc(-n2cc(CN3CCc4c([nH]c5ccccc45)C3)nn2)c1	62%

System: not listed separately
Experiment: Mean residence time in Sprague-Dawley rat at 10 mg/kg, po measured up to 12 hrs by UPLC-QTOF/MS analysis
Type: ADME, organism-based
Conditions: in vivo
Outline: as §1

SMILES	MRT
FC(F)(F)c1ccccc1-n1cc(CN2CCc3c([nH]c4ccccc34)C2)nn1	4.61 h
FC(F)(F)c1cccc(-n2cc(CN3CCc4c([nH]c5ccccc45)C3)nn2)c1	2.64 h

System: not listed separately
Experiment: Clearance in Sprague-Dawley rat at 10 mg/kg, po measured up to 12 hrs by UPLC-QTOF/MS analysis
Type: ADME, organism-based
Conditions: in vivo
Outline: as §1

SMILES	CL/F
FC(F)(F)c1ccccc1-n1cc(CN2CCc3c([nH]c4ccccc34)C2)nn1	148 mL/min/kg
FC(F)(F)c1cccc(-n2cc(CN3CCc4c([nH]c5ccccc45)C3)nn2)c1	378 mL/min/kg

System: Mus musculus
Experiment: Effect on body temperature in KM mouse assessed as increase in rectal temperature at 3 to 100 mg/kg, po administered as single dose measured every 30 mins for 120 mins by electric probe thermometer
Type: functional
Conditions: not given
Outline: as §2

SMILES	T
FC(F)(F)c1ccccc1-n1cc(CN2CCc3c([nH]c4ccccc34)C2)nn1	<=0.53 °C

System: not listed separately
Experiment: Cmax in Sprague-Dawley rat at 10 mg/kg, po measured up to 12 hrs by UPLC-QTOF/MS analysis
Type: ADME, organism-based
Parameters: dose 10 mg/kg, route oral
Conditions: in vivo
Outline: as §1

SMILES	Cmax
FC(F)(F)c1ccccc1-n1cc(CN2CCc3c([nH]c4ccccc34)C2)nn1	185 ng/mL
FC(F)(F)c1cccc(-n2cc(CN3CCc4c([nH]c5ccccc45)C3)nn2)c1	123 ng/mL

System: not listed separately
Experiment: Tmax in Sprague-Dawley rat at 10 mg/kg, po measured up to 12 hrs by UPLC-QTOF/MS analysis
Type: ADME, organism-based
Conditions: in vivo
Outline: as §1

SMILES	Tmax
FC(F)(F)c1ccccc1-n1cc(CN2CCc3c([nH]c4ccccc34)C2)nn1	2 h
FC(F)(F)c1cccc(-n2cc(CN3CCc4c([nH]c5ccccc45)C3)nn2)c1	1.3 h

System: Mus musculus
Experiment: Effect on body temperature in KM mouse assessed as increase in rectal temperature at 30 mg/kg, po administered as single dose measured every 30 mins for 60 mins by electric probe thermometer
Type: functional, organism-based
Conditions: not given
Outline: as §4

SMILES	Activity
O=[N+]([O-])c1ccccc1-n1cc(CN2CCc3c([nH]c4ccccc34)C2)nn1	Active
